RGS4 block: RGS4 inhibitors, primary screen, cell-based, HEK293 M3R inducible RGS4, calcium flux; Fluo-4 calcium flux; stronger effect = higher value; triggered by carbachol at its EC20; Regulator of G-protein signaling 4 (Homo sapiens), P49798; actives 0.45% (n = 310,000); B-score at 10 µM;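 active = B-score, a plate-corrected calcium signal, over three deviations above library mean, with baseline fluorescence within five deviations of library mean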;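 also: RGS4 expression induced by doxycycline in cells with stable M3 receptor; B-score is computed from the integrated fluorescence ratio over baseline after carbachol; higher B-score means a larger calcium signal and so more RGS4 inhibition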
Target sequence (P49798 whole entry, looked up): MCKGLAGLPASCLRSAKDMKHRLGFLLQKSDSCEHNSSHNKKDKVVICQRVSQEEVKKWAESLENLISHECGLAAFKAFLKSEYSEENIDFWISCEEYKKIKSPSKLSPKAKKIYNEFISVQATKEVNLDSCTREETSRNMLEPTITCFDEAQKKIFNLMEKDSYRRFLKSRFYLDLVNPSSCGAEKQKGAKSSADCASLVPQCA
MrgX1 antag: antagonists of human MrgX1 receptor, primary screen, HEK293 cells, Fluo-4 calcium flux | BAM8-22 antagonism; stronger effect = lower value | Mas-related G-protein coupled receptor member X1 (Homo sapiens), Q96LB2 | actives 1.3% (n = 310,000) | B-score at 10 µM;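 active = calcium-response B-score plate-corrected more than 3 library SD below zero, starting fluorescence within 5 deviations, no agonist response on first addition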;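 also: peak minus trough fluorescence over baseline after final BAM8-22 challenge near maximal dose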
Target sequence (Q96LB2 whole entry, looked up): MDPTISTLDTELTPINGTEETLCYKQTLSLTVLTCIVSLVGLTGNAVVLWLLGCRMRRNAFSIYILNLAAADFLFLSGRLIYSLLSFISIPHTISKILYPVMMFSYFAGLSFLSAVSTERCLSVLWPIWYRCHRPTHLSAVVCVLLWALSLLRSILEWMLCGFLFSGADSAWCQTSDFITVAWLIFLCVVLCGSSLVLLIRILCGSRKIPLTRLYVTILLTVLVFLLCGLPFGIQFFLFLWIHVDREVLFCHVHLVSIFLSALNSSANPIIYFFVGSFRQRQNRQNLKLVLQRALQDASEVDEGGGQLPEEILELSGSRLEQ
RGS4 act: RGS4 potentiators or activators, primary screen, cell-based, HEK293 M3R inducible RGS4, calcium flux; carbachol calcium flux Fluo4; stronger effect = lower value; B-score at 10 µM; actives 0.92% (n = 310,000); AID 463111, 2010;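 active = B-score of the integrated calcium signal more than 4 SD below the library mean, with starting fluorescence not abnormally high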;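 also: negative B-score means reduced calcium response which marks RGS4 activation or potentiation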
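Assay system: Inducible-RGS4 HEK293 cells carrying M3 receptor | Schedule: Compound preincubation 20 min at room temperature before agonist | Signal: Kinetic calcium fluorescence imaging with Fluo4-AM dye, 2 µM | Read-out basis: B score from integrated fluorescence ratio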
MrgX1 allo act: positive allosteric modulators of MrgX1, primary screen, HEK293 cells, Fluo-4 calcium flux. actives 0.63% (n = 310,000). B-score at 10 µM. Mas-related G-protein coupled receptor member X1 (Homo sapiens), Q96LB2. FDSS; stronger effect = higher value. AID 588675, 2011;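 active = plate-corrected calcium response at least 3 library SD above typical, normal starting fluorescence, not activating the receptor alone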;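 also: compound read alongside a low EC10 to EC30 dose of BAM8-22 agonist; peak minus trough fluorescence over baseline measured at the second addition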
MrgX1 ag: agonists of human MrgX1 receptor, primary screen, HEK293 cells, Fluo-4 calcium flux; B-score at 10 µM; AID 588627, 2011; actives 0.44% (n = 310,000); Fluo-4 calcium fluorescence, agonist mode; stronger effect = higher value; Mas-related G-protein coupled receptor member X1 (Homo sapiens), Q96LB2;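 active = calcium response B-score plate-corrected fluorescence ratio at least 3 library SD, with starting fluorescence B-score inside 5 SD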
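Material: MrgX1-expressing HEK293 cells; input: 15,000 cells per well; doses: test compound given as first of three sequential additions; schedule: overnight plating before 1 h dye loading; technique: Fluo-4 NW calcium-flux fluorescence, kinetic read; evaluation: baseline-normalised fluorescence change ratio, B-scored; control set: plate-wise positive and negative controls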
Numbers stand for hits; i = inactive; nt = no result given. Compounds with a hit are over-represented: about 3.5% of the library has one in this group of screens.

SMILES	RGS4 block	MrgX1 antag	RGS4 act	MrgX1 allo act	MrgX1 ag
COc1ccccc1NC(=O)c1cc2ccccc2nc1C	i	i	i	i	i
O=C(NNS(=O)(=O)c1ccc(Cl)cc1)c1cccc(S(=O)(=O)N2CCOCC2)c1	i	i	i	i	i
O=C(CN(C1CCCCC1)S(=O)(=O)c1ccccc1)N1CCCC1	i	i	i	i	i
Cc1occc1-c1nnc(SCC(=O)N2CCOCC2)n1CCc1ccccc1	i	i	-7.3	i	i
COCc1ccc(CN2CCC(C(=O)Nc3cccc(-c4cccc(Cl)c4)c3)CC2)o1	i	i	-8.1	i	i
CCN(Cc1ccccc1)C(=O)Cn1cnc2c1c(=O)n(C)c(=O)n2C	i	i	i	i	i
CCCN(CC1CC1)C(=O)COC(=O)c1ccc(CNS(=O)(=O)c2ccc(F)c(Cl)c2)cc1	i	-4.86	i	i	i
COc1ccc(C(=O)N2c3ccccc3C=CC2C#N)cc1 (stereo unspecified)	i	i	-7.4	i	i
OC1(c2cccs2)CN(c2ccc(Cl)cc2)C2=[N+]1CCCC2 (stereo unspecified)	i	i	-9.11	i	i
CCc1nnc(NC(=O)c2cccc(C(=O)Nc3nnc(CC)s3)n2)s1	i	i	i	27	i
Cc1cc(NC(=O)c2noc3c2CCc2ccccc2-3)no1	i	-7.36	i	i	i
CC(=O)Nc1ccc(OCCOc2ccc(/C=C3\C(=N)N4N=C(C(C)C)SC4=NC3=O)cc2)cc1	i	i	i	i	31.7
Cc1ccccc1CS(=O)(=O)c1nnc([C@H](CC(C)C)NC(=O)OC(C)(C)C)o1	i	i	i	i	33.2
O=[N+]([O-])c1ccc(/C=C/C2=NN(c3ccccc3)C(c3ccco3)C2)cc1 (stereo unspecified)	nt	i	nt	9.68	i
c1ccc(Oc2cc(-c3ccccc3)nc(-c3ccccc3)n2)cc1	i	i	i	i	i
O=C(NCCS(=O)(=O)N1CCCCCC1)c1ccccc1	i	i	i	i	i
Cc1cc(C)c2sc(N(CCCN(C)C)C(=O)c3ccc(S(=O)(=O)N4CCc5ccccc5C4)cc3)nc2c1	i	-7.51	i	i	i
CCCCNC(=O)C(NS(=O)(=O)c1cccc2nsnc12)c1ccccc1 (stereo unspecified)	i	i	i	i	i
CN(C)c1cc[n+](CC(=O)Nc2ccc(Oc3ccccc3)cc2)cc1	i	i	-9.1	i	i
O=C(Cn1cnc([N+](=O)[O-])c1)Nc1cc(Oc2ccc(Cl)cc2Cl)cc([N+](=O)[O-])c1	i	i	i	i	i
Cc1cc(C(=O)N/N=C/C=C/c2ccc([N+](=O)[O-])cc2)n[nH]1	i	i	i	i	i
Cc1c2ccccc2nc2c(F)c(N(C)C)c(F)c(F)c12	i	-8.1	i	i	i
Cc1nc(NC(=O)CSc2nnc(-c3ccccc3)c(-c3ccccc3)n2)c(Cl)cc1Cl	i	i	-7.17	i	i
COc1ccccc1C1C(C#N)=C(N)N(N(C)C)C2=C1C(=O)CC(C)(C)C2 (stereo unspecified)	i	i	i	i	i
O=C(Cn1c(CO)nc2ccccc21)NC1CCCCCC1	i	-10	i	i	i
SMILES	RGS4 block	MrgX1 antag	RGS4 act	MrgX1 allo act	MrgX1 ag
COc1ccc(Cc2nnc(SCC(=O)N(C)CC(=O)Nc3ccc(C)cc3)o2)cc1	i	-4.6	i	i	i
COC(=O)c1ccccc1NC(=O)CCCn1nc([N+](=O)[O-])c(Br)c1C	i	i	i	i	i
O=C(Nc1nnc(SCc2ccccc2)s1)c1cccc([N+](=O)[O-])c1	i	i	i	i	i
Cc1cc(C)c(S(=O)(=O)c2ccc(Cl)cc2C)c(Cl)n1	i	i	i	i	i
O=C(NCc1cccs1)C1CCCN(C(=O)Nc2ccccc2)C1 (stereo unspecified)	i	i	i	i	i
CC1=NN(c2ccccc2)C(=O)C1N=Nc1cccc(O)c1 (stereo unspecified)	i	i	i	i	i
CN1CCN(/N=C/c2ccc(-c3ccc([N+](=O)[O-])cc3Cl)o2)CC1	i	-4.6	i	i	i
O=C(NC(=S)Nc1ccccc1)c1ccc(-c2ccccc2)cc1	i	i	i	i	i
COc1ccccc1OCCCCN1CCN(C(c2ccccc2)c2ccccc2)CC1	i	i	-8.1	i	i
COc1ccc(-c2csc(NC(=O)Cc3cc(OC)c(OC)c(OC)c3)n2)cc1OC	i	i	i	i	i
CN1CCN(C(=O)CCCN2C(=O)/C(=C/c3cccc(Br)c3)SC2=S)CC1	i	nt	-7.16	nt	nt
Cc1c(C(=O)Nc2ccc(Cl)cc2)c2ccccn2c1C(=O)c1ccc([N+](=O)[O-])cc1	i	i	-8.2	i	i
CCn1ccnc1CN(C)Cc1c(C(=O)N2CCCCCCC2)nc2ccc(Cl)cn12	i	i	i	i	i
CC1CCCCN1CCNC(=O)c1ccc2c(c1)N(Cc1ccccc1F)C(=O)c1ccccc1S2=O (stereo unspecified)	i	i	-7.4	i	i
CC1(c2ccc(OC(F)F)cc2)NC(=O)N(CC(=O)Nc2ccc(OC(F)F)cc2)C1=O (stereo unspecified)	i	-12.4	i	i	i
CC(=O)Nc1ccc2c(c1)c1ccccc1n2C(C)=O	i	i	i	i	i
CC1(C)COCN1S(=O)(=O)c1ccc(C(=O)Nc2nnc(-c3ccc(Cl)s3)o2)cc1	i	i	i	i	80.3
Cc1ccc(-c2nc(CSCC(=O)N3CCCC3)c(C)o2)cc1	i	i	i	i	i
CN(C)c1ccc(C(=O)N2CCCC(CCC(=O)N3CCN(c4ccccn4)CC3)C2)cc1 (stereo unspecified)	i	i	i	i	i
COc1ccc(N2CC(C(=O)N[C@@H](C)C(=O)NCCc3ccccc3)CC2=O)cc1 (stereo partly specified)	i	i	i	i	i
COCc1c(Br)c(C)nc(OCC(=O)N/N=C/c2cc(C)n(-c3ccc([N+](=O)[O-])cc3)c2C)c1C#N	i	i	-7.87	i	i
CCOC(=O)N1CCN(Cc2ccc3ccccc3c2)CC1	i	i	i	i	i
COc1ccc(OC)c(C2=Nn3c(nnc3C3CCCCC3)SC2)c1	i	i	i	i	i
CN1C(=O)Cc2cc(S(=O)(=O)Nc3ccc(Cl)cc3)ccc21	i	i	i	i	i
CSc1cccc(NC(=O)CN(Cc2ccc(Cl)cc2)S(C)(=O)=O)c1	i	i	i	i	i
CCN(CC)CCN(C(=O)/C=C/c1cccs1)c1nc2ccc(C)cc2s1	i	i	i	i	i
